These results are taken from ChEMBL document CHEMBL1147589, “Abeta aggregation inhibitors. Part 1: Synthesis and biological activity of phenylazo benzenesulfonamides” (Bioorg Med Chem Lett, 2004).

What is called EC50 is the concentration at which the effect is half-maximal. A higher EC50 goes with a need for much substance. By IC50 is commonly meant the concentration at which inhibition is half-maximal. The low end stands for higher potency, the high end for lower potency.

Series [1] is filed under the species Rattus norvegicus. Kind of series: Effective concentration required to inhibit A-beta-40 fibril formation […]. Type of series: functional. Summed up: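 Thioflavin-T binding assay of Aβ40 aggregation. Aβ40 (25) was incubated with the compound at various concentrations in 50 mM TBS, pH 7.4, at 37 °C for 2 days. Fluorescence was read at Ex 450/Em 482 and scaled to Aβ40 alone (100%). EC50 is the concentration inhibiting aggregation by 50%. Values are averages of three separate experiments.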

The species named for series [2] is Rattus norvegicus. In words: Evaluated for neurotoxicity by inhibition of neuron viability in rat cortical neurons expressed as IC50. Type of series: functional. Summed up:
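Cortical neurons were incubated with the compound at various concentrations, and viability was measured by MTT reduction with OD at 600 nm on an ELISA reader. IC50 is the concentration inhibiting neuron viability by 50%. Values are averages of three separate experiments.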

Series [3] can be described thus: Therapeutic index expressed as the ratio of IC50 to EC50. Conditions: rat; read-out: Therapeutic index. Summed up:
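Therapeutic index = IC50/EC50. IC50 is the concentration inhibiting neuron viability by 50% in the MTT reduction assay on cortical neurons. EC50 is the concentration inhibiting Aβ40 aggregation by 50% in the thioflavin-T assay (25 Aβ40, TBS pH 7.4, 37 °C, 2 days). Both were determined at various compound concentrations in three separate experiments.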

As for `Nc1ccc(/N=N/c2ccc(S(N)(=O)=O)cc2)cc1`, in the series filed under Rattus norvegicus [1], the EC50 stood at 100 µM. In addition, the IC50 in the series filed under Rattus norvegicus [2] is above 100 µM.

`CSc1cc(N)ccc1/N=N/c1ccc(S(N)(=O)=O)cc1` registered an EC50 in the series filed under Rattus norvegicus [1] of 56.8 µM. In addition, the IC50 in the series listed under Rattus norvegicus [2] was above 100 µM. In series [3], the selectivity ratio was above 1.76.

In the series listed under Rattus norvegicus [1], `NS(=O)(=O)c1ccc(/N=N/c2ccc(NCS(=O)(=O)O)cc2)cc1` gave an EC50 of 77.2 µM. For the same compound, the IC50 in the series filed under Rattus norvegicus [2] is above 100 µM. In addition, the selectivity ratio in series [3] was above 1.29.

`CCN(CC)CCNc1ccc(/N=N/c2ccc(S(N)(=O)=O)cc2)c2ccccc12`: the EC50 in the series filed under Rattus norvegicus [1] is 15.1 µM. The compound further showed an IC50 in the series filed under Rattus norvegicus [2] of 22.1 µM. Moreover, the selectivity ratio in series [3] was 1.47.

In the series filed under Rattus norvegicus [1], `CN(C)c1ccc(/N=N/c2ccc(S(N)(=O)=O)cc2)cc1` came in with an EC50 of 12.9 µM. The same compound gave an IC50 in the series filed under Rattus norvegicus [2] above 100 µM. In series [3], the selectivity ratio is above 7.75.
